One assay has as its system Leishmania donovani. Nature of the assay: Antileishmanial activity against Leishmania donovani axenic amastigotes after 3 days by tetrazolium dye based spectrophotometric analysis at pH 5.5. It is filed as functional, organism-based. Particulars: 72 h. In outline:
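Ld1s axenic amastigote-like L. donovani grown in potassium-based medium, pH 5.5, 37 °C; exposed to compounds for three days; tetrazolium dye added and read spectrophotometrically. IC50 (μM) averaged with standard errors, n ≥ 3.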

For another assay, the system named is Leishmania amazonensis. Briefly: Antileishmanial activity against beta-lactamase transfected Leishmania amazonensis promastigotes infected in macrophages after 72 hrs by spectrophotometric analysis. The assay is classed as functional, organism-based. In a few lines: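 Macrophages plated and adhered overnight; infected with β-lactamase-transfected L. amazonensis promastigotes (MOI 5:1) overnight; compounds added for 72 hours at 34 °C; nitrocefin in lysis buffer added for 3 to 5 hours further; absorbance read at 490 nm. IC50 (μM) averaged with standard errors, n ≥ 3.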

Where only a bound is given, the exact number is not on record here.

For the molecule `N=C(Nc1ccc(-c2ccc(-c3ccc(NC(=N)c4ccc(Cl)cn4)cc3OC3CCCC3)o2)c(OC2CCCC2)c1)c1ccc(Cl)cn1`, the IC50 in the assay on Leishmania donovani is more than 100 µM; with Leishmania amazonensis, more than 10 µM.

As a reminder, the IC50 is the concentration that inhibits the measured activity by half. Low values mean greater potency, high ones weaker potency.

These data come from ChEMBL document CHEMBL1811805, “Molecular factors governing inhibition of arylimidamides against Leishmania: conservative computational modeling to improve chemotherapies” (Bioorg Med Chem, 2011).
